Results on four compounds are retold here after publication PMC9616052 (Archiv der Pharmazie, 2022).

Like-named read-outs stand apart in the source and are kept apart here. Where a SMILES comes first, the peptide text is derived from it. A value given as a limit tells only on which side of the number the result lay.

Assay type in all cases: biochemical
In test [1] the target is T1, circularly permutated caspase-2 (cpCasp2) (Homo sapiens, UniProt P42575).
T1 sequence (P42575 1-452): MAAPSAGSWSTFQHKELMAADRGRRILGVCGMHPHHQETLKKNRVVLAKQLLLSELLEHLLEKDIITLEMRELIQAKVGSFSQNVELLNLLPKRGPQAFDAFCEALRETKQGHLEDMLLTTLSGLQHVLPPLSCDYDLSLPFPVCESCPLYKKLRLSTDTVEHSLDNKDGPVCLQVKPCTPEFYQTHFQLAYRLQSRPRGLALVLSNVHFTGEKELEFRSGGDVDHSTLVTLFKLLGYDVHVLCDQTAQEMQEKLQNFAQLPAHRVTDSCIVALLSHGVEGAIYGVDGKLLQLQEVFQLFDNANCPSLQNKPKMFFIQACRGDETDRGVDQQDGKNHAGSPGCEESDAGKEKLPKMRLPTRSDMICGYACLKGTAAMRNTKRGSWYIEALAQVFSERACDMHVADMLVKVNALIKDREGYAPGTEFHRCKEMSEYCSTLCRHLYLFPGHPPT
Kind of test: Fluorometric enzyme inhibition assay, cpCasp2.

In test [2] the target is T2, caspase-3 (Casp3) (Homo sapiens, UniProt P42574).
T2 sequence (P42574 29-175 limits assumed): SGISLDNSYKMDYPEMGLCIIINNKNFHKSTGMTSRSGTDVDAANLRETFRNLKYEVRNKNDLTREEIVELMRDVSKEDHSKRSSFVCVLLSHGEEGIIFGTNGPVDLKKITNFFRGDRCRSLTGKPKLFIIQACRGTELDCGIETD
T2 sequence (P42574 176-277 limits assumed): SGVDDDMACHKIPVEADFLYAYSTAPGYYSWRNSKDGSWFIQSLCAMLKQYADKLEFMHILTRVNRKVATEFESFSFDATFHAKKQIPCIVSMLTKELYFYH
The test can be described thus: Fluorometric enzyme inhibition assay, Casp3. As to conditions: SEM. The method, boiled down: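 Recombinant Casp3 produced in house, 2 nM/well, in 100 mM HEPES pH 7.0, 150 mM NaCl, 0.1% CHAPS, 1.5% sucrose, 10 mM DTT. Preincubated with DMSO-diluted test compound 5 min, 37 °C. AcDEVD-AFC (Km 7.6 μM) at 5 μM (384-well, duplicate) or 10 μM (96-well, triplicate). Fluorescence ex 400/em 505 nm at 37 °C, 40 min reading. Four-parameter IC50 converted to Ki via Cheng–Prusoff.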

Test [3] has as its target T3, caspase-2 (Casp2) (Homo sapiens, UniProt P42575).
T3 sequence (P42575 170-333 limits assumed): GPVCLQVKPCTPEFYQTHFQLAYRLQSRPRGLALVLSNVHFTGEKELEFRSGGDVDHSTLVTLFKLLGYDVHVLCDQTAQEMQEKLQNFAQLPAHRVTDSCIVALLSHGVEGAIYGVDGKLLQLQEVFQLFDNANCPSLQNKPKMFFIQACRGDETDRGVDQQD
T3 sequence (P42575 348-452 limits assumed): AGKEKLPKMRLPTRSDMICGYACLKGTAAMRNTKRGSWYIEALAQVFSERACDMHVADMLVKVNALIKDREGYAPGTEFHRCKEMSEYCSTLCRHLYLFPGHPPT
The test can be described thus: Fluorometric enzyme inhibition assay, Casp2. The method, boiled down: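 In-house recombinant Casp2 in 100 mM MES pH 6.5, 150 mM NaCl, 0.1% CHAPS, 1.5% sucrose, 10 mM DTT. […] 384-well: 20 nM enzyme, 10 μM substrate, duplicate. 96-well: 5 nM, 25 μM, triplicate. AFC fluorescence (ex 400/em 505 nm) at 37 °C, 40 min point. Four-parameter IC50 fit, converted by Cheng–Prusoff.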

`CC(=O)N[C@H](C(=O)N1CCC[C@H]1C(=O)N[C@H](C=O)CC(=O)O)C(C)C` [compound 17, (S)-3-[(S)-1-(Acetyl-L-valyl)pyrrolidine-2-carboxamido]-4-oxobutanoic acid] (Ac-Val-Pro-Asp-aldehyde): the Ki (in general, the equilibrium dissociation constant of an inhibitor or competing ligand from its target) in test [1] is over 100 µM; in test [2], 5.75 µM.
With `CC(=O)NCCCC[C@H](NC(=O)[C@@H](NC(=O)[C@@H](NC(C)=O)[C@@H](C)O)C(C)C)C(=O)N[C@H](C=O)CC(=O)O` [compound 30, (4S,7S,10S,13S)-10-(4-Acetamidobutyl)-13-formyl-4-[(R)-1-hydroxyethyl]-7-isopropyl-2,5,8,11-tetraoxo-3,6,9,12-tetraazapentadecan-15-oic acid] (Ac-TVK(Ac)D-aldehyde), the Ki in test [1] (SEM) is 20.9 µM; in test [2], 0.224 µM; in test [3] (SEM), 20 µM.
As to `CC(=O)NCCCC[C@H](NC(=O)[C@@H](NC(C)=O)C(C)C)C(=O)N[C@H](C=O)CC(=O)O` [compound 31, (S)-3-{(S)-6-Acetamido-2-[(S)-2-acetamido-3-methylbutanamido]hexanamido}-4-oxobutanoic acid] (Ac-Val-Lys(Ac)-Asp-aldehyde), the values for the Ki in test [2] and in test [3] were 9.55 µM and over 100 µM, respectively.
Turning to `CC(=O)N[C@H](C(=O)N[C@@H](CC(=O)O)C(=O)N[C@H](C(=O)N[C@@H](C)C(=O)N[C@H](C=O)CC(=O)O)[C@@H](C)O)[C@@H](C)O` [compound 55, (4S,7S,10S,13S,16S)-7-(Carboxymethyl)-16-formyl-4,10-bis[(R)-1-hydroxyethyl]-13-methyl-2,5,8,11,14-pentaoxo-3,6,9,12,15-pentaazaoctadecan-18-oic acid] (Ac-TDTAD-aldehyde), the Ki is 0.0646 µM in test [1] (SEM), 0.0603 µM in test [2] and 0.0331 µM in test [3] (SEM).
